The values that follow come from ChEMBL document CHEMBL2046304, “Antitumor agents 290. Design, synthesis, and biological evaluation of new LNCaP and PC-3 cytotoxic curcumin analogs conjugated with anti-androgens” (Bioorg Med Chem, 2012).

The subject of data set [1] is LNCaP. The data set can be described thus: Cytotoxicity against androgen-dependent human LNCAP cells after 72 hrs by SRB assay. It is filed as functional, cell-based. Summed up: (§1)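 SRB assay. Cells were seeded at 3-5 × 10^3 per well in RPMI-1640 with 10% FBS and exposed to a range of concentrations for 72 h; final DMSO was <0.5%. Cells were then fixed in cold 50% TCA for 30 min, stained with 0.04% SRB for 30 min, solubilized in 10 mM Tris base, and read at 515 nm. IC50 is 50% growth inhibition versus untreated control, by log-linear interpolation; mean ± SE of ≥3 independent experiments.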

The subject of data set [2] is PC-3. The data set can be described thus: Cytotoxicity against androgen-independent human PC3 cells after 72 hrs by SRB assay. In kind it is functional, cell-based. To be noted: PC-3, 72 h. In short, it runs like this: as §1
In data set [3] the test system is LNCaP. The experiment in a line: Antiproliferative activity against androgen-dependent human LNCAP cells after 72 hrs by SRB assay. In kind it is functional, cell-based. In short, it runs like this:
as §1

The subject of data set [4] is PC-3. The experiment in a line: Antiproliferative activity against androgen-independent human PC3 cells after 72 hrs by SRB assay. In kind it is functional, cell-based. In short, it runs like this:
as §1

Data set [5] deals with LNCaP. The data set can be described thus: Inhibition of actin based pseudopodia formation in androgen-dependent human LNCAP cells at 40 uM after 48 hrs by DAPI staining based fluorescence microscopy assay. In kind it is functional, cell-based. In short, it runs like this: (§2)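 Cells in RPMI-1640 with 10% FBS were plated on chamber slides for 12 h, then exposed to compound or DMSO for 48 h at 37 °C. Cells were fixed in 4% paraformaldehyde in PBS, nuclei were stained with DAPI, and nuclear and pseudopodia morphology was examined by fluorescence microscopy.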

In data set [6] the test system is PC-3. The data set can be described thus: Inhibition of actin based pseudopodia formation in androgen-dependent human PC3 cells at 40 uM after 48 hrs by DAPI staining based fluorescence microscopy assay. In kind it is functional, cell-based. Conditions: in the assay text read “androgen-independent” for “androgen-dependent”. In short, it runs like this:
as §2

Data set [7] has as its system PC-3. The experiment in a line: Induction of multinucleation in androgen-dependent human PC3 cells at 40 uM after 48 hrs by DAPI staining based fluorescence microscopy assay. It is filed as functional, cell-based. Conditions: in the assay text read “androgen-independent” for “androgen-dependent”. Summed up:
as §2

Data set [8] concerns PC-3. The data set can be described thus: Cytotoxicity against androgen-independent human PC3 cells at 100 uM within 48 hrs by SRB assay. It is filed as functional, cell-based.
The subject of data set [9] is PC-3. The data set can be described thus: Induction of nuclear enlargement in androgen-dependent human PC3 cells at 40 uM after 48 hrs by DAPI staining based fluorescence microscopy assay. In kind it is functional, cell-based. Conditions: in the assay text read “androgen-independent” for “androgen-dependent”. In short, it runs like this: as §2
Data set [10] deals with LNCaP. The experiment in a line: Inhibition of actin based pseudopodia formation in androgen-dependent human LNCAP cells at 100 uM after 48 hrs by DAPI staining based fluorescence microscopy assay. In kind it is functional, cell-based. Summed up: (§3)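 Cells were plated in RPMI-1640 with 10% FBS in chamber slides for 12 h, then exposed to compound or DMSO vehicle for 48 h at 37 °C in 5% CO2. They were fixed with 4% paraformaldehyde in PBS, nuclei were stained with DAPI, and the slides were mounted. Pseudopodia and pseudopodia-like extensions were scored visually by fluorescence microscopy against untreated (DMSO) controls.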

Data set [11] relates to PC-3. The data set can be described thus: Inhibition of actin based pseudopodia formation in androgen-dependent human PC3 cells at 100 uM after 48 hrs by DAPI staining based fluorescence microscopy assay. In kind it is functional, cell-based. Summed up: as §3
The subject of data set [12] is LNCaP. The experiment in a line: Inhibition of actin based pseudopodia formation in androgen-dependent human LNCAP cells at 30 uM after 48 hrs by DAPI staining based fluorescence microscopy assay. It is filed as functional, cell-based. Summed up: as §2
Data set [13] concerns PC-3. The experiment in a line: Inhibition of actin based pseudopodia formation in androgen-dependent human PC3 cells at 30 uM after 48 hrs by DAPI staining based fluorescence microscopy assay. To be noted: in the assay text read “androgen-independent” for “androgen-dependent”. In kind it is functional, cell-based. Summed up: as §2
In data set [14] the test system is PC-3. The experiment in a line: Induction of nuclear enlargement in androgen-dependent human PC3 cells at 30 uM after 48 hrs by DAPI staining based fluorescence microscopy assay. It is filed as functional, cell-based. To be noted: in the assay text read “androgen-independent” for “androgen-dependent”. In short, it runs like this:
as §2

A short description of data set [15]: Drug localization in nucleus of androgen-independent human PC3 cells at 30 uM after 48 hrs by DAPI staining based fluorescence microscopy assay. In kind it is ADME, cell-based. Conditions: pc-3, 48 h.
Data set [16] has as its system LNCaP. The data set can be described thus: Inhibition of actin based pseudopodia formation in androgen-dependent human LNCAP cells at 50 uM after 48 hrs by DAPI staining based fluorescence microscopy assay. In kind it is functional, cell-based. Summed up: as §2
Data set [17] has as its system PC-3. The data set can be described thus: Inhibition of actin based pseudopodia formation in androgen-dependent human PC3 cells at 50 uM after 48 hrs by DAPI staining based fluorescence microscopy assay. In kind it is functional, cell-based. Conditions: in the assay text read “androgen-independent” for “androgen-dependent”. Summed up:
as §2

Data set [18] concerns PC-3. The data set can be described thus: Induction of multinucleation in androgen-dependent human PC3 cells at 50 uM after 48 hrs by DAPI staining based fluorescence microscopy assay. In kind it is functional, cell-based. Conditions: in the assay text read “androgen-independent” for “androgen-dependent”. Summed up:
as §2

Data set [19] in a line: Drug localization in cytosol of androgen-independent human PC3 cells at 50 uM after 48 hrs by DAPI staining based fluorescence microscopy assay. It is filed as ADME, cell-based, PC-3.

pIC50: −log10 of the molar value. Calls of active or inactive are those of the source. The rule behind the calls is not given here.

As to `COc1ccc(/C=C/C(=O)/C=C(O)/C=C/c2ccc(OCC(C)(O)C(=O)Nc3ccc([N+](=O)[O-])c(C(F)(F)F)c3)c(OC)c2)cc1OC` (stereo not given), the pIC50 with LNCaP [1] was 4.38; in the data set with PC-3 [2], 4.41. The Activity entry in the data set on LNCaP [3] and in the data set on PC-3 [4] was “Dose-dependent effect” each time. The inhibition entry in the data set with LNCaP [5] and with PC-3 [6] was “Active” throughout. Further, in the data set on PC-3 [7], the result was Active.
Regarding `COc1ccc(/C=C/C(=O)/C=C(O)/C=C/c2ccc(OC)c(OC)c2)cc1OC` [DIMETHYLCURCUMIN], the pIC50 in the data set with LNCaP [1] was 4.82; with PC-3 [2] it was 4.63.
Turning to `COc1ccc(/C=C/C(=O)/C(F)=C(O)/C=C/c2ccc(OC)c(OC)c2)cc1OC`, the pIC50 with LNCaP [1] was 4.56; in the data set on PC-3 [2], 4.75.
With `COc1ccc(/C=C/C(=O)/C=C(O)/C=C/c2ccc(OC(C)(C)C(=O)Nc3ccc(C#N)c(C(F)(F)F)c3)c(OC)c2)cc1OC`, the pIC50 in the data set with LNCaP [1] and with PC-3 [2] was less than 4.00 throughout. The Activity entry in the data set with LNCaP [3] and in the data set with PC-3 [4] was “Dose-dependent effect” throughout.
On to `COc1cc(/C=C/C(=O)/C=C(O)/C=C/c2ccc(OC(C)(C)C(=O)Nc3ccc(Cl)c(C(F)(F)F)c3)c(OC)c2)ccc1O`, for which the pIC50 with LNCaP [1] and in the data set with PC-3 [2] was less than 4.00 throughout. The Activity entry in the data set on LNCaP [3] and with PC-3 [4] was “Dose-dependent effect” each time.
For `COc1ccc(/C=C/C(=O)/C=C(O)/C=C/c2ccc(OC(C)(C)C(=O)Nc3ccc(Cl)c(C(F)(F)F)c3)c(OC)c2)cc1OC`, the pIC50 with LNCaP [1] and with PC-3 [2] was less than 4.00 in each case. The Activity entry in the data set on LNCaP [3] and with PC-3 [4] was “Dose-dependent effect” each time.
Regarding `COc1ccc(/C=C/C(=O)/C=C(O)/C=C/c2ccc(OC(C)(C)C(=O)Nc3ccc([N+](=O)[O-])c(C(F)(F)F)c3)c(OC)c2)cc1OC`, the pIC50 in the data set with LNCaP [1] and in the data set on PC-3 [2] was less than 4.00 in each case. For the same compound, the Activity entry in the data set with LNCaP [3] and in the data set on PC-3 [4] was “Dose-dependent effect” in each case.
For `CC(C)C(=O)Nc1ccc([N+](=O)[O-])c(C(F)(F)F)c1` [FLUTAMIDE], the pIC50 in the data set on LNCaP [1] was 4.09; with PC-3 [2], 4.01. The Activity result in the data set with LNCaP [3] and in the data set with PC-3 [4] was “Dose-dependent effect” throughout. Besides, the outcome in the data set on PC-3 [8] was inactive.
In the case of `COc1cc(/C=C/C(O)=C/C(=O)/C=C/c2ccc(OC)c(OC)c2)ccc1O` [METHYLCURCUMIN], the results for the pIC50 with LNCaP [1] and in the data set with PC-3 [2] were 4.33 and 4.48, respectively. Further, the inhibition result in the data set on LNCaP [5] and in the data set with PC-3 [6] was “Active” throughout. The result in the data set with PC-3 [9] was Active.
As to `COc1cc(/C=C/C(=O)/C=C(O)/C=C/c2ccc(OC(C)(C)C(=O)Nc3ccc(F)c(C(F)(F)F)c3)c(OC)c2)ccc1O`, the values for the pIC50 with LNCaP [1] and in the data set on PC-3 [2] were 4.26 and 4.28, respectively. In addition, the Activity result in the data set with LNCaP [3] and in the data set on PC-3 [4] was “Dose-dependent effect” each time.
On to `COc1cc(/C=C/C(=O)/C=C(O)/C=C/c2ccc(OC(C)(C)C(=O)Nc3ccc([N+](=O)[O-])c(C(F)(F)F)c3)c(OC)c2)ccc1O`, for which the pIC50 with LNCaP [1] and in the data set with PC-3 [2] was less than 4.00 in each case. In addition, the Activity entry in the data set with LNCaP [3] and in the data set with PC-3 [4] was “Dose-dependent effect” in each case.
For the compound `COc1ccc(/C=C/C(=O)/C=C(O)/C=C/c2ccc(OCC(C)(O)C(=O)Nc3ccc(C#N)c(C(F)(F)F)c3)c(OC)c2)cc1OC` (stereo not given), the pIC50 in the data set with LNCaP [1] was 4.14; in the data set on PC-3 [2], 4.00. The Activity result in the data set with LNCaP [3] and with PC-3 [4] was “Dose-dependent effect” throughout.
With `CC(O)(CS(=O)(=O)c1ccc(F)cc1)C(=O)Nc1ccc(C#N)c(C(F)(F)F)c1` (racemic) [BICALUTAMIDE], the values for the pIC50 in the data set with LNCaP [1] and in the data set on PC-3 [2] were 4.13 and 4.12, respectively. Moreover, the Activity entry with LNCaP [3] and in the data set on PC-3 [4] was “Dose-dependent effect” throughout. In the data set with LNCaP [10], the inhibition result was “inactive”. Also, the inhibition entry with PC-3 [11] was “Active”. The result in the data set on PC-3 [8] was inactive.
`COc1ccc(/C=C/C(=O)/C=C(O)/C=C/c2ccc(OCCCCCCCCCCC(=O)Nc3ccc(C#N)c(C(F)(F)F)c3)c(OC)c2)cc1OC`: the pIC50 with LNCaP [1] and in the data set with PC-3 [2] was less than 4.00 each time.
Turning to `COc1cc(/C=C/C(=O)/C=C(O)/C=C/c2ccc(OC(C)(C)C(=O)Nc3ccc(C)c(C(F)(F)F)c3)c(OC)c2)ccc1O`, the pIC50 with LNCaP [1] and in the data set with PC-3 [2] was less than 4.00 each time. Further, the Activity result in the data set with LNCaP [3] and with PC-3 [4] was “Dose-dependent effect” throughout.
Regarding `COc1cc(/C=C/C(=O)CC(=O)/C=C/c2ccc(O)c(OC)c2)ccc1O` [CURCUMIN], the pIC50 in the data set with LNCaP [1] and with PC-3 [2] was 4.44 throughout. The inhibition result with LNCaP [12] and with PC-3 [13] was “Active” throughout. In the data set on PC-3 [14], the result was Active. In data set [15], the Drug uptake result is reported as “Active”.
Turning to `COc1ccc(/C=C/C(=O)/C=C(O)/C=C/c2ccc(OCCCC(=O)Nc3ccc(C#N)c(C(F)(F)F)c3)c(OC)c2)cc1OC`, the pIC50 in the data set on LNCaP [1] was 4.02; in the data set on PC-3 [2] it was less than 4.00.
As for `COc1ccc(/C=C/C(=O)C(F)(F)C(=O)/C=C/c2ccc(OC)c(OC)c2)cc1OC`, the values for the pIC50 in the data set on LNCaP [1] and with PC-3 [2] were 4.27 and 4.35, respectively.
On to `COc1cc(/C=C/C(=O)/C=C(O)/C=C/c2ccc(OC(C)(C)C(=O)Nc3ccc(C#N)c(C(F)(F)F)c3)c(OC)c2)ccc1O`, for which the values for the pIC50 with LNCaP [1] and in the data set with PC-3 [2] were 4.26 and 4.32, respectively. Also, the Activity result in the data set on LNCaP [3] and with PC-3 [4] was “Dose-dependent effect” throughout. The inhibition entry with LNCaP [16] and in the data set on PC-3 [17] was “Active” throughout. Also, the result in the data set with PC-3 [18] was Active. Further, the Drug uptake entry in [19] is recorded as “Active”.
